From ChEMBL document CHEMBL1671788, “Discovery, synthesis, and structure-activity relationship development of a series of N-(4-acetamido)phenylpicolinamides as positive allosteric modulators of metabotropic glutamate receptor 4 (mGlu(4)) with CNS exposure in rats” (J Med Chem, 2011)
The source made the active and inactive calls. The calls are words filed in the database; no cut-off is given here.

Assays:
[1] = biological target: Metabotropic glutamate receptor 4 (Homo sapiens, UniProt Q14833); experiment: Positive allosteric modulation of human mGluR4 expressed in CHO cells coexpressing Gqi5 assessed as calcium mobilization relative to PHCCC; assay type: functional, cell-based
How it was run: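 CHO cells stably expressing human mGlu4 with Gqi5 were plated at 30,000 cells/well and grown overnight. Cells were loaded with 1 µM Fluo-4 AM for 45 min at 37 °C in HBSS/HEPES/2.5 mM probenecid buffer. […] Ca2+ fluorescence was read (ex 470, em 540 nm). Curves were fitted with a four-parameter logistic; ≥3 independent runs in triplicate.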

[2] = biological target: Metabotropic glutamate receptor 4 (Rattus norvegicus) (UniProt P31423); experiment: Positive allosteric modulation of rat mGluR4 expressed in CHO cells coexpressing Gqi5 assessed as calcium mobilization relative to PHCCC; assay type: functional, cell-based
[3] = biological target: Metabotropic glutamate receptor 4 (Rattus norvegicus, UniProt P31423); experiment: Positive allosteric modulation of rat mGluR4 expressed in CHO cells coexpressing Gqi5 assessed as calcium mobilization; assay type: functional, cell-based; details: read-out: EC50
[4] = Plasma protein binding in Sprague-Dawley rat; assay type: ADME, cell-free; details: read-out: PPB
How it was run: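 Equilibrium dialysis of compound spiked into rat plasma against 25 mM phosphate buffer, pH 7.4. Dialysis ran 4 h at 37 °C with shaking. Both chambers were matrix-matched, extracted with cold acetonitrile and quantified by LC/MS/MS. Triplicate within one plate.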

Cytochrome P450 1A2 = biological target: T1, Cytochrome P450 1A2 (Homo sapiens, UniProt P05177); experiment: Inhibition of human CYP1A2
T1 sequence (P05177 whole entry): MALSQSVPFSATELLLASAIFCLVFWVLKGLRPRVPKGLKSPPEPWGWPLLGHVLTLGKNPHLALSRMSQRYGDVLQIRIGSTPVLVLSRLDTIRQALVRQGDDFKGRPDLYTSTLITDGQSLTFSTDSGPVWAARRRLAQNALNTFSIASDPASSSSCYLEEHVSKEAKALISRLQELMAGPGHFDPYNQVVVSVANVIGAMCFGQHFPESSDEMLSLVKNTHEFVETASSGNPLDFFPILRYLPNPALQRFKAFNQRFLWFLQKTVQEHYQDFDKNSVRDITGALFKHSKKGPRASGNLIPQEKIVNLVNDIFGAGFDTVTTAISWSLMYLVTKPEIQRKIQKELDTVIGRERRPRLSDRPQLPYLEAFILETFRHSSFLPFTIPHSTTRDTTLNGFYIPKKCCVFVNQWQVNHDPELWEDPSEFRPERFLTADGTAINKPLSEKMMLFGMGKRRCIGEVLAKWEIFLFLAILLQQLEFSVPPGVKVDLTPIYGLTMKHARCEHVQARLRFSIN
How it was run: (§1)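 Human liver microsomes (final 0.1 mg/mL) in 0.1 M potassium phosphate, pH 7.4, with a probe cocktail: phenacetin 10 µM (1A2), diclofenac 5 µM (2C9), dextromethorphan 5 µM (2D6) and midazolam 2 µM (3A4). Compound at 100 nM–30 µM final, in duplicate, preincubated 15 min at 37 °C. NADPH (1 mM) reaction ran 8 min, was quenched with cold acetonitrile, and read by LC/MS/MS (MRM). IC50 determined.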

Cytochrome P450 2C9 = Cytochrome P450 2C9 (Homo sapiens, UniProt P11712); experiment: Inhibition of human CYP2C9; how it was run: as §1
Cytochrome P450 3A4 = Cytochrome P450 3A4 (Homo sapiens, UniProt P08684); experiment: Inhibition of human CYP3A4; how it was run: as §1
Cytochrome P450 2D6 = Cytochrome P450 2D6 (Homo sapiens, UniProt P10635); experiment: Inhibition of human CYP2D6; how it was run: as §1
[5] = biological target: Metabotropic glutamate receptor 2 (Rattus norvegicus) (UniProt P31421); experiment: Positive allosteric modulation in rat mGluR2 receptor expressed in HEK293 cells assessed as effect on thallium flux at 10 uM relative to glutamate; assay type: cell-based
How it was run: (§2)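 HEK-293 cells co-expressing the rat receptor and GIRK channels, plated at 15,000 cells/well overnight, then loaded with BTC-AM (1.7 µM) for 1 h at room temperature. Vehicle or compound at 10 µM final was added, and 2.5 min later a full glutamate concentration-response was given in thallium-containing buffer. Thallium flux was read by fluorescence and the leftward or rightward shift of the glutamate curve recorded.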

[6] = biological target: Metabotropic glutamate receptor 3 (Rattus norvegicus) (UniProt P31422); experiment: Positive allosteric modulation in rat mGluR3 receptor expressed in HEK293 cells assessed as effect on thallium flux at 10 uM relative to glutamate; assay type: cell-based; how it was run: as §2
[7] = biological target: Metabotropic glutamate receptor 6 (Rattus norvegicus) (UniProt P35349); experiment: Positive allosteric modulation in rat mGluR6 receptor expressed in HEK293 cells assessed as effect on thallium flux at 10 uM relative to glutamate; assay type: cell-based
[8] = AUC in Sprague-Dawley rat plasma at 10 mg/kg, sc; assay type: ADME, organism-based; parameters: dose 10 mg/kg, route subcutaneous
Plasma [9] = experiment: Cmax in Sprague-Dawley rat plasma at 10 mg/kg, sc; assay type: ADME, organism-based; parameters: dose 10 mg/kg, route subcutaneous; details: in vivo
How it was run: (§3)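 Rats dosed subcutaneously at 10 mg/kg as a 10% tween 80 microsuspension. […] In vivo samples were quantified by LC/MS/MS (ESI, positive-mode MRM) after gradient elution on a C18 column.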

Plasma [10] = experiment: AUC in Sprague-Dawley rat brain at 10 mg/kg, sc; assay type: ADME, organism-based; parameters: dose 10 mg/kg, route subcutaneous; details: in vivo
[11] = Cmax in Sprague-Dawley rat brain at 10 mg/kg, sc; assay type: ADME, organism-based; parameters: dose 10 mg/kg, route subcutaneous; how it was run: as §3
in vivo [12] = details: Sprague-Dawley, rat, brain/plasma, iv, 1 mg/kg
in vivo [13] = details: Sprague-Dawley, rat, sc, 10 mg/kg
[14] = biological target: Metabotropic glutamate receptor 1 (Rattus norvegicus) (UniProt P23385); experiment: Positive allosteric modulation in rat mGluR1 receptor expressed in HEK293 cells assessed as effect on calcium mobilization at 10 uM relative to glutamate
[15] = biological target: Metabotropic glutamate receptor 5 (Rattus norvegicus) (UniProt P31424); experiment: Positive allosteric modulation in rat mGluR5 receptor expressed in HEK293 cells assessed as effect on calcium mobilization at 10 uM relative to glutamate

Chain of Cytochrome P450 3A4 (P08684 whole entry): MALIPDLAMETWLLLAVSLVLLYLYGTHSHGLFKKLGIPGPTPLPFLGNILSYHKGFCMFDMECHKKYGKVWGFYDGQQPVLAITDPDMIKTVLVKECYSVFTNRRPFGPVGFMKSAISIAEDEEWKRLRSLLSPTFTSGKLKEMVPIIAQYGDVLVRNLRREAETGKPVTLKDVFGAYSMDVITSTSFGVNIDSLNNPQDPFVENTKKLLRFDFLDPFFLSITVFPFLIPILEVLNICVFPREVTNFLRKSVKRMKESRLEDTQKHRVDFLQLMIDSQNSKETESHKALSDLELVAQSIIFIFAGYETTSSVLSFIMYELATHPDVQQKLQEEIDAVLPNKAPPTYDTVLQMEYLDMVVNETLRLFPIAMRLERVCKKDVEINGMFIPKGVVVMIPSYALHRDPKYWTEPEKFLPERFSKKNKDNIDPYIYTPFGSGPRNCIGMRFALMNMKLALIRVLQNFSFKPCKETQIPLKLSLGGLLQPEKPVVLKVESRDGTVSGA
Chain of Metabotropic glutamate receptor 1 (Rattus norvegicus) (P23385 19-1199 limits assumed): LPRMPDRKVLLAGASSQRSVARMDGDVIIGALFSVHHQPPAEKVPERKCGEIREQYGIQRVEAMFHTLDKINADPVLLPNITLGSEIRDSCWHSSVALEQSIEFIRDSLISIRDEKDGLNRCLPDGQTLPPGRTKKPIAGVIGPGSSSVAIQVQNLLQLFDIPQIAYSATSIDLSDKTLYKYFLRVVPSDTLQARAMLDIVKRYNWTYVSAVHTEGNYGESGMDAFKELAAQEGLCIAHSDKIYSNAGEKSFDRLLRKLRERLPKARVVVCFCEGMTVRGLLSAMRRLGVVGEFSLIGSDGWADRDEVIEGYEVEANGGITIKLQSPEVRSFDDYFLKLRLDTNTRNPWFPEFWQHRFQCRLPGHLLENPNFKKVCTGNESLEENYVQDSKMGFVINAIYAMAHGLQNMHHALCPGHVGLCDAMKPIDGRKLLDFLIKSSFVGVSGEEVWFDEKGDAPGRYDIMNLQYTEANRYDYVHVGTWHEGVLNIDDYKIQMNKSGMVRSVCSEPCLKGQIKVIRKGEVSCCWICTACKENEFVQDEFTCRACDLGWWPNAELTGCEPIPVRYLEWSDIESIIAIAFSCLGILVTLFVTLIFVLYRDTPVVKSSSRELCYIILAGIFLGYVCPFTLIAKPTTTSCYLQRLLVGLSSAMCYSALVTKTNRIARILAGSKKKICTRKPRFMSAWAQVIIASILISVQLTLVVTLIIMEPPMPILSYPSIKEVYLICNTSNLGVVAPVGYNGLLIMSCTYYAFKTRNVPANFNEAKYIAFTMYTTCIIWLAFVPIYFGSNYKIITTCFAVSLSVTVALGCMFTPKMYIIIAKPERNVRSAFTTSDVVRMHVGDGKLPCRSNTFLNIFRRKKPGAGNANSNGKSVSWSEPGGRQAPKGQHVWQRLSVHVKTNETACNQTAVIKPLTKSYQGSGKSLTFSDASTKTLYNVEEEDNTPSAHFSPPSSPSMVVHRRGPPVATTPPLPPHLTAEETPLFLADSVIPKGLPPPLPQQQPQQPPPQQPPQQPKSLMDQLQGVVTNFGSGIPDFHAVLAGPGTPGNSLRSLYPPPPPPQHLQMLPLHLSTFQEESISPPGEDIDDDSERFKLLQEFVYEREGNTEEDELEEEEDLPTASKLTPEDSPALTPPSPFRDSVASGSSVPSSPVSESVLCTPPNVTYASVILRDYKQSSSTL
Chain of Cytochrome P450 2C9 (P11712 whole entry): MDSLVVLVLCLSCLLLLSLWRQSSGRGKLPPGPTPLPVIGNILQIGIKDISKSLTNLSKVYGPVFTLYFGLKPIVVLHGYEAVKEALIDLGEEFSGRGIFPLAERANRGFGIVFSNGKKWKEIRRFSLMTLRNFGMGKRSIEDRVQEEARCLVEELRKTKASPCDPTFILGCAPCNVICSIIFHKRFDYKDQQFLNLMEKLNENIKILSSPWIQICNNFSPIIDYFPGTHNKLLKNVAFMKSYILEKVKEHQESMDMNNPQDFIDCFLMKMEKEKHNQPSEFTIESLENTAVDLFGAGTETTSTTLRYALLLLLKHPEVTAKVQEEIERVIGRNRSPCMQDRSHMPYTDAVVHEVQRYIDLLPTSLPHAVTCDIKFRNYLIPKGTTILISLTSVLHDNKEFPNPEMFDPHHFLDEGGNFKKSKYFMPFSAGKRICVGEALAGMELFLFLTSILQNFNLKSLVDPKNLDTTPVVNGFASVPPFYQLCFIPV
Chain of Metabotropic glutamate receptor 4 (Homo sapiens, UniProt Q14833) (Q14833 whole entry): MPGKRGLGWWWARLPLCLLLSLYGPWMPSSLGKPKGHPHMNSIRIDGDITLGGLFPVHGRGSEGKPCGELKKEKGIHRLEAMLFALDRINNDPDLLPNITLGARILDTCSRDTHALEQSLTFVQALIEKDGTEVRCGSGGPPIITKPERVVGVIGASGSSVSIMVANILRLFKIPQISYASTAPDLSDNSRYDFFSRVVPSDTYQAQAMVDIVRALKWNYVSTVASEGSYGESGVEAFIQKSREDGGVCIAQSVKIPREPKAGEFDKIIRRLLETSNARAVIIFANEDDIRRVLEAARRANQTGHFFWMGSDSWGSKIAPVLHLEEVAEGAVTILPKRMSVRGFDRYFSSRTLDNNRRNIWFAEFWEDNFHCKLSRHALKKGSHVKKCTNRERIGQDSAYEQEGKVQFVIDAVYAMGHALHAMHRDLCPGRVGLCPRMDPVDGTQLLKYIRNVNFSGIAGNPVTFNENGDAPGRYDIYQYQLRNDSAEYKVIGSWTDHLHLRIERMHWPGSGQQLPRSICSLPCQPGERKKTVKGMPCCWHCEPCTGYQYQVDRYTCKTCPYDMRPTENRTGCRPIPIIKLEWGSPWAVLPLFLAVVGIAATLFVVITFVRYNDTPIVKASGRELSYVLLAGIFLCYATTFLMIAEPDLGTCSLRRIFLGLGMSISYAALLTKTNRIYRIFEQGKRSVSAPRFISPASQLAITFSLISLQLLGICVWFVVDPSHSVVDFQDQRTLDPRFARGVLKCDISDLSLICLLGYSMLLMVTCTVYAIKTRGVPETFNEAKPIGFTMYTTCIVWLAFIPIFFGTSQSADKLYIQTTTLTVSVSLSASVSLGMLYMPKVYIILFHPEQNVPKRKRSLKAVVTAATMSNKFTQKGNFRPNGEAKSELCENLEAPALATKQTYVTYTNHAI
Chain of Metabotropic glutamate receptor 4 (Rattus norvegicus, UniProt P31423) (P31423 whole entry): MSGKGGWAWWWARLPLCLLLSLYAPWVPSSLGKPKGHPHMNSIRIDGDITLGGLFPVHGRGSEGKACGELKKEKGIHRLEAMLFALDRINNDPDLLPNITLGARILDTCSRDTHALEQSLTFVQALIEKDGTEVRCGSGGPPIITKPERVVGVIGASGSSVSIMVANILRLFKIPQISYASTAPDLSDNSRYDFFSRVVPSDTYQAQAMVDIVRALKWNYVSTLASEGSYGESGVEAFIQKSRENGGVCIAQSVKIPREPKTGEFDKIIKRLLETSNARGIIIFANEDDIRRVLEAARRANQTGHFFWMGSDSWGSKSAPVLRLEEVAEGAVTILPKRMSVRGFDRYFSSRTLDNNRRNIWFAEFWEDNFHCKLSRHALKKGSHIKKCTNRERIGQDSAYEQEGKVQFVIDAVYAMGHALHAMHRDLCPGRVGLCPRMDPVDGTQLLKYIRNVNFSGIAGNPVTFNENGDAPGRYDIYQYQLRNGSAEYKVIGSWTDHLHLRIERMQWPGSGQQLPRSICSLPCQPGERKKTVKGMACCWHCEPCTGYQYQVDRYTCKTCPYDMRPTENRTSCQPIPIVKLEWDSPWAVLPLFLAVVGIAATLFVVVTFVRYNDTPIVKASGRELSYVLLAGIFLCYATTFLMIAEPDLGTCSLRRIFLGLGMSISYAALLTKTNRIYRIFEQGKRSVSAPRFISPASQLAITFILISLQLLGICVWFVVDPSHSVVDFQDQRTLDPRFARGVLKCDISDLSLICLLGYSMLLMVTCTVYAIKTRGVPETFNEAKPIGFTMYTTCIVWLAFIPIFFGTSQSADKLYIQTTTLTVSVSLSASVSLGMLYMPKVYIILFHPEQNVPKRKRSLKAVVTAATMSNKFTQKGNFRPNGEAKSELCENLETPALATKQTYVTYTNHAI
Chain of Metabotropic glutamate receptor 4 (Rattus norvegicus) (P31423 whole entry): as above
Chain of Metabotropic glutamate receptor 3 (Rattus norvegicus) (P31422 23-879 limits assumed): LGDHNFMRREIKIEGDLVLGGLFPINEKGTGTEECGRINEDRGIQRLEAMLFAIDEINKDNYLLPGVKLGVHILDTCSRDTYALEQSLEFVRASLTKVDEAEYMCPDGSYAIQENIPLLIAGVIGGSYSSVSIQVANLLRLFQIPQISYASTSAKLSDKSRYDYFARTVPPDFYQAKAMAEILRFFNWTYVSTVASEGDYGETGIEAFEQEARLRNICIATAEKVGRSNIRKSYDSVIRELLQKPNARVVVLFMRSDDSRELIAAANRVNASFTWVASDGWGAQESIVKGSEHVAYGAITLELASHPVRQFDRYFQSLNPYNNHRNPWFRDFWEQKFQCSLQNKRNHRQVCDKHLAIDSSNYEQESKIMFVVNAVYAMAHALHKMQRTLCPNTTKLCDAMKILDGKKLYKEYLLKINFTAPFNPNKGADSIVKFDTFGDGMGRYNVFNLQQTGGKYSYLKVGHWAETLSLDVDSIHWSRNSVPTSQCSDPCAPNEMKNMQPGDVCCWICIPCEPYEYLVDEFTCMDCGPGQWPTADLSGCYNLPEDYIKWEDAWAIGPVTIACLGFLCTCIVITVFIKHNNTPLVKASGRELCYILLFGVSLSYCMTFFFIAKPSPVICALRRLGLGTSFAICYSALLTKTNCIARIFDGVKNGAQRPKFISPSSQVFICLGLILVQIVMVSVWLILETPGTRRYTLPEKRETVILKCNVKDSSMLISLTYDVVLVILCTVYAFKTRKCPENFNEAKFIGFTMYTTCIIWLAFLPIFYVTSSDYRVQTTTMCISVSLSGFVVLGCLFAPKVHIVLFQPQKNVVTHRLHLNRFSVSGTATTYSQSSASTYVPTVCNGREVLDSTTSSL

Question: With `O=C(Nc1ccc(NC(=O)c2ccccc2Cl)c(Cl)c1)c1ccccn1` as the compound, how does the Activity [1] read?
Answer: 77.9%

Question: And the Activity [2]?
Answer: 128%

Question: What about the EC50 [3] of the same compound?
Answer: 570 nM

Question: And the fraction unbound [4]?
Answer: < 0.005

Question: And the INH (Cytochrome P450 1A2)?
Answer: > 30 µM

Question: What about the INH (Cytochrome P450 2C9) of the same compound?
Answer: 11.8 µM

Question: And the INH (Cytochrome P450 3A4)?
Answer: > 30 µM

Question: And the INH (Cytochrome P450 2D6)?
Answer: 13.1 µM

Question: What about the Activity [5] of the same compound?
Answer: inactive

Question: What about the Activity [6] of the same compound?
Answer: inactive

Question: What about the Activity [7] of the same compound?
Answer: inactive

Question: And the AUC(0-t) [8]?
Answer: 658 ng·h/mL

Question: And the Cmax (Plasma [9])?
Answer: 198.1 ng/mL

Question: And the AUC (Plasma [10])?
Answer: 681 ng·h/g

Question: What about the Cmax [11] of the same compound?
Answer: 163 ng/g

Question: And the Kp (in vivo [12])?
Answer: 1.04

Question: What about the Tmax (in vivo [13]) of the same compound?
Answer: 30 min

Question: And the Activity [14]?
Answer: inactive

Question: And the Activity [15]?
Answer: inactive
